Results: ChEMBL document CHEMBL1141085, “Imidazole-4,5-dicarboxamide derivatives with antiproliferative activity against HL-60 cells” (J Med Chem, 2005)

Legend:
[1] = system: HL-60; assay: Mean in vitro concentration to inhibit the metabolic activity of HL-60 cells after 2 days of incubation; n=3; assay type: functional, cell-based; conditions: Homo sapiens, HL-60, 48 h
In short: (§1)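 Human HL-60 promyelocytic leukemia cells in RPMI 1640 with 8.25% FCS, 37 °C, 5% CO2. Seeded in triplicate at 12.5×10^4 (2-day) or 3.75×10^4 (4-day) cells/0.5 mL. Drug in DMSO (0.2% final), serial dilutions.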

[2] = system: HL-60; assay: Mean in vitro concentration to inhibit the metabolic activity of HL-60 cells after 4 days of incubation; n=3; assay type: functional, cell-based; conditions: Homo sapiens, HL-60, 96 h; in short: as §1

Row | IC50 [1] [µM] | IC50 [2] [µM] | Structure (SMILES)
1 | 9.2 | 5.9 | C[C@H](NC(=O)c1[nH]cnc1C(=O)Nc1ccc(Cl)c(Cl)c1)c1ccccc1
2 | 21.4 | 15.2 | Cc1ccc(CNC(=O)c2[nH]cnc2C(=O)Nc2ccc(Cl)c(Cl)c2)cc1
3 | 379 | 38.9 | CCCN(CCC)C(=O)c1[nH]cnc1C(=O)Nc1ccc(Cl)c(Cl)c1
4 | 14.6 | 7.8 | CCCCCCNC(=O)c1[nH]cnc1C(=O)Nc1ccc(Cl)c(Cl)c1
5 | 6 | 3.1 | COc1ccc(NC(=O)c2[nH]cnc2C(=O)N[C@H](C)C(=O)OC(C)(C)C)cc1
6 | 89.4 | 68.8 | C[C@H](c1ccccc1)N(C)C(=O)c1[nH]cnc1C(=O)Nc1ccc(Cl)c(Cl)c1
7 | 6.3 | 3.5 | Cc1ccc(NC(=O)c2nc[nH]c2C(=O)N[C@H](C)C(=O)OC(C)(C)C)cc1
8 | 8.2 | 2.9 | C[C@@H](NC(=O)c1[nH]cnc1C(=O)Nc1cccc(Cl)c1)C(=O)OC(C)(C)C
9 | > 62.5 | > 62.5 | COC(=O)[C@@H](C)NC(=O)c1[nH]cnc1C(=O)Nc1ccc(Cl)c(Cl)c1
10 | 6.3 | 3.7 | CCOC(=O)c1ccc(NC(=O)c2[nH]cnc2C(=O)N[C@H](C)C(=O)OC(C)(C)C)cc1
11 | 17.3 | 10.8 | COC(=O)[C@H](NC(=O)c1[nH]cnc1C(=O)Nc1ccc(Cl)c(Cl)c1)c1ccccc1
12 | 75.5 | 56 | C[C@@H](c1ccccc1)N(C)C(=O)c1[nH]cnc1C(=O)Nc1ccc(Cl)c(Cl)c1
13 | 11.5 | 7.4 | O=C(NCc1ccccc1)c1nc[nH]c1C(=O)Nc1ccc(Cl)c(Cl)c1
14 | 13.2 | 6.8 | COC(=O)[C@@H](NC(=O)c1[nH]cnc1C(=O)Nc1ccc(Cl)c(Cl)c1)c1ccccc1
15 | 6.6 | 3.3 | C[C@@H](NC(=O)c1[nH]cnc1C(=O)Nc1ccc(Cl)cc1)C(=O)OC(C)(C)C
16 | 49.8 | 25.4 | CC(C)(C)OC(=O)CNC(=O)c1[nH]cnc1C(=O)Nc1ccc(Cl)c(Cl)c1
17 | 16.2 | 8.8 | O=C(Nc1ccc(Cl)c(Cl)c1)c1nc[nH]c1C(=O)NCc1ccc(Cl)cc1
18 | 4.7 | 2.7 | C[C@@H](NC(=O)c1[nH]cnc1C(=O)Nc1ccccc1)C(=O)OC(C)(C)C
19 | 24.3 | 18.3 | COc1ccc(CNC(=O)c2[nH]cnc2C(=O)Nc2ccc(Cl)c(Cl)c2)cc1
20 | 14.7 | 7.2 | CC(C)CNC(=O)c1[nH]cnc1C(=O)Nc1ccc(Cl)c(Cl)c1
21 | 17.7 | 13.2 | O=C(NCCc1ccccc1)c1nc[nH]c1C(=O)Nc1ccc(Cl)c(Cl)c1
22 | 4.6 | 2.5 | C[C@@H](NC(=O)c1[nH]cnc1C(=O)Nc1ccc(Cl)c(Cl)c1)C(=O)OC(C)(C)C
23 | > 62.5 | > 62.5 | COC(=O)[C@@H](NC(=O)c1[nH]cnc1C(=O)Nc1ccc(Cl)c(Cl)c1)C(C)C
24 | 33.1 | 12.3 | O=C(NC1CCCCC1)c1nc[nH]c1C(=O)Nc1ccc(Cl)c(Cl)c1
25 | 8.5 | 4.9 | COC(=O)[C@H](NC(=O)c1[nH]cnc1C(=O)Nc1ccc(Cl)c(Cl)c1)C(C)C
26 | 8.8 | 5.9 | C[C@@H](NC(=O)c1[nH]cnc1C(=O)Nc1ccc(Cl)c(Cl)c1)c1ccccc1
27 | 4.9 | 2.4 | C[C@H](NC(=O)c1[nH]cnc1C(=O)Nc1ccc(Cl)c(Cl)c1)C(=O)OC(C)(C)C
28 | 7 | 2.9 | O=C(NCc1ccc(-c2ccccc2)cc1)c1nc[nH]c1C(=O)Nc1ccc(Cl)c(Cl)c1
